For orientation: inhibition means the change of the read-out against control, counted positive when it falls.

This is an account of results in ChEMBL document CHEMBL4334441, “Exploitation of Antibiotic Resistance as a Novel Drug Target: Development of a β-Lactamase-Activated Antibacterial Prodrug” (J Med Chem, 2019).

A short description of data set [1]: Prodrug activation in Escherichia coli CFT073 expressing NDM1 assessed as bacterial NDM1-mediated ciprofloxacin release by measuring growth inhibition incubated for 18 hr by broth microdilution method. To be noted: bacteria. The method in brief: (§1)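 MIC determination in E. coli CFT073, either wild type or carrying pSU18 (empty pEMP, or encoding CTX-M, NDM-1 or KPC). Dose–response growth curves were run, and each point is the mean ± SEM of n = 3. The MIC is the minimal concentration that inhibits bacterial growth.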
Background: Dilution methods test growth across graded concentrations, often in twofold steps.

The subject of data set [2] is Escherichia coli. In words: Growth inhibition of Escherichia coli CFT073 expressing pSU18 incubated for 18 hrs in presence of human serum. The format is organism-based. The method in brief:
(§2)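 MIC assay in E. coli CFT073 carrying pSU18 (empty pEMP or encoding CTX-M-1), run in the presence of human serum. The read-out is the minimal concentration inhibiting bacterial growth.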

Data set [3] has as its system Enterococcus faecalis. In words: Effect on growth of Enterococcus faecalis ATCC 29212 incubated for 18 hrs by broth microdilution method. The data set is classed as organism-based. To be noted: in vivo.
Data set [4] deals with Bacteria. The data set can be described thus: Prodrug activation assessed as bacterial N-terminal His6-tagged CTX-M-15-mediated ciprofloxacin release by measuring inhibition of DNA gyrase activity 1 uM by SYBR Safe DNA gel staining-based agarose gel electrophoresis relative to control. Put shortly:
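Cell-free assay using recombinant DNA gyrase with relaxed pBR322 plasmid DNA as substrate. Compounds were incubated with the gyrase and DNA in the absence or presence of purified recombinant β-lactamase CTX-M-15.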

Data set [5] can be described thus: Prodrug activation in Escherichia coli CFT073 expressing beta lactamase CTX-M-1 assessed as bacterial CTX-M-1-mediated ciprofloxacin release by measuring growth inhibition incubated for 18 hrs in presence of human serum by broth microdilution method. As to conditions: bacteria; call rule not given here. Put shortly: as §2
The nature of data set [6]: Prodrug activation in ciprofloxacin-resistant Escherichia coli isolate EC19 expressing bacterial beta lactamase CTX-M-15 assessed as bacterial CTX-M-15-mediated ciprofloxacin release by measuring growth inhibition incubated for 18 hrs by broth microdilution method.
Data set [7] can be described thus: Prodrug activation in ciprofloxacin-resistant Escherichia coli isolate EC12 expressing bacterial beta lactamase CTX-M-15 assessed as bacterial CTX-M-15-mediated ciprofloxacin release by measuring growth inhibition incubated for 18 hrs by broth microdilution method.
The nature of data set [8]: Prodrug activation in ciprofloxacin sensitive Escherichia coli isolate EC16 expressing bacterial beta lactamase CTX-M-15 assessed as bacterial CTX-M-15-mediated ciprofloxacin release by measuring growth inhibition incubated for 18 hrs by broth microdilution method.
Data set [9] can be described thus: Prodrug activation in Escherichia coli CFT073 expressing beta lactamase CTX-M-1 assessed as bacterial CTX-M-1-mediated ciprofloxacin release by measuring growth inhibition incubated for 18 hrs by broth microdilution method. To be noted: bacteria. The method in brief:
as §1

Data set [10] can be described thus: Ratio of prodrug activation in Escherichia coli CFT073 expressing beta lactamase CTX-M-1 assessed as bacterial CTX-M-1-mediated ciprofloxacin release by measuring bactericidal activity to bactericidal activity against Escherichia coli CFT073 expressing pSU18.
Data set [11] has as its system Escherichia coli. The data set can be described thus: Growth inhibition of ciprofloxacin-susceptible Escherichia coli CFT073 harboring pSU18 incubated for 18 hrs by broth microdilution method. The data set is classed as organism-based. To be noted: in vivo. Put shortly: as §1
Data set [12] can be described thus: Prodrug activation in ciprofloxacin sensitive Escherichia coli isolate EC17 expressing bacterial beta lactamase CTX-M-15 assessed as bacterial CTX-M-15-mediated ciprofloxacin release by measuring growth inhibition incubated for 18 hrs by broth microdilution method.
Data set [13] concerns Escherichia coli. In words: Bactericidal activity against Escherichia coli CFT073 expressing pSU18 assessed as reduction in colony forming units at 78 nM measured after 6 hrs. To be noted: in vivo, 0.078 µM. The format is ADME, organism-based. The method in brief: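 Time-kill assay on uropathogenic E. coli CFT073 carrying pSU18, either empty (pEMP, β-lactamase coding sequence absent) or encoding CTX-M-1. Cells were left untreated or exposed to drug, and viability was followed over time by CFU counts, with a 6 h incubation read-out.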

The nature of data set [14]: Prodrug activation in ciprofloxacin-resistant Escherichia coli isolate EC13 expressing bacterial beta lactamase CTX-M-15 assessed as bacterial CTX-M-15-mediated ciprofloxacin release by measuring growth inhibition incubated for 18 hrs by broth microdilution method.
Data set [15] in a line: Prodrug activation in ciprofloxacin sensitive Escherichia coli isolate EC11 expressing bacterial beta lactamase CTX-M-15 assessed as bacterial CTX-M-15-mediated ciprofloxacin release by measuring growth inhibition incubated for 18 hrs by broth microdilution method.
Data set [16] relates to Escherichia coli. In words: Growth inhibition of Escherichia coli CFT073 incubated for 18 hrs by broth microdilution method. As to conditions: in vivo. The format is organism-based. The method in brief:
as §1

The nature of data set [17]: Prodrug activation in Escherichia coli CFT073 expressing KPC3 assessed as bacterial KPC3-mediated ciprofloxacin release by measuring growth inhibition incubated for 18 hr by broth microdilution method. As to conditions: bacteria. The method in brief:
as §1

For data set [18], the system named is Enterococcus faecalis. In words: Effect on growth of Enterococcus faecalis GW01 incubated for 18 hrs by broth microdilution method. The format is organism-based. To be noted: in vivo.

≈ marks a conversion by molar mass, not a printed value.

In the case of `CC(=O)N[C@@H]1C(=O)N2C(C(=O)O)=C(COC(=O)c3cn(C4CC4)c4cc(N5CCNCC5)c(F)cc4c3=O)CS[C@H]12`, the MIC worked out at 0.04 µg/mL (≈ 0.0683 µM) in [1]; 0.04 µg/mL (≈ 0.0683 µM) in data set [9]; 0.18 µg/mL (≈ 0.307 µM) in data set [11]; 0.18 µg/mL (≈ 0.307 µM) in data set [16]; 0.04 µg/mL (≈ 0.0683 µM) in [17]. Moreover, the Activity entry in [2], in [3], in [13] and in data set [18] was “Non-Toxic” each time. Further, the inhibition in data set [4] was more than 50%. The “growth inhibition (GI)” value in data set [5] is “Active”; in [6], “Not Active”; in data set [7], “Not Active”; in [8], “Active”; in [12], “Active”; in [14], “Not Active”. Moreover, the “growth inhibition (GI)” value in data set [15] is listed as “Active”. In addition, in data set [10], the Ratio was more than 100.
